Experimental data: ChEMBL document CHEMBL4229322, “Antibacterial Paramagnetic Quinones from Actinoallomurus” (2017)
Converted amounts (≈) assume the structure as drawn. The source made the active and inactive calls. The calls are words filed in the database; no cut-off is given here.

Legend:
Assay type in all cases: functional
Bacteroides fragilis = experiment: Antimicrobial activity against Bacteroides fragilis ATCC 25285 by broth microdilution method
[1] = tested on: Mycolicibacterium smegmatis; experiment: Antimicrobial activity against Mycobacterium smegmatis str. MC2 155 by broth microdilution method
Cutibacterium acnes = experiment: Antimicrobial activity against Propionibacterium acnes ATCC 25476 by broth microdilution method
Enterococcus faecium [2] = experiment: Antimicrobial activity against VanS expressing Enterococcus faecium L568 by broth microdilution method
Streptococcus pyogenes [3] = experiment: Antimicrobial activity against Streptococcus pyogenes ATCC BAA 1402 by broth microdilution method
[4] = tested on: Staphylococcus haemolyticus; experiment: Antimicrobial activity against methicillin-sensitive Staphylococcus haemolyticus L1729 by broth microdilution method
Streptococcus pyogenes [5] = experiment: Antimicrobial activity against Streptococcus pyogenes ATCC BAA 1407 by broth microdilution method
Staphylococcus aureus [6] = experiment: Antimicrobial activity against glycopeptide-intermediate resistant Staphylococcus aureus L3797 by broth microdilution method
How it was run: (§1)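 CLSI broth microdilution in Müller Hinton broth containing 20 mg/L CaCl2 and 10 mg/L MgCl2. Clinical isolates inoculated at 5 × 10^5 cfu/mL and incubated at 37 °C for 20−24 h. MIC read as the lowest inhibiting concentration.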

Staphylococcus aureus [7] = experiment: Antimicrobial activity against glycopeptide-intermediate resistant Staphylococcus aureus L3798 by broth microdilution method; how it was run: as §1
Streptococcus pyogenes [8] = experiment: Antimicrobial activity against Streptococcus pyogenes L49 by broth microdilution method
[9] = tested on: Stenotrophomonas maltophilia; experiment: Antimicrobial activity against Stenotrophomonas maltophilia L3030 by broth microdilution method
Clostridioides difficile = experiment: Antimicrobial activity against Clostridium difficile L4013 by broth microdilution method
Haemophilus influenzae = experiment: Antimicrobial activity against Haemophilus influenzae L3296 by broth microdilution method
Staphylococcus aureus [10] = experiment: Antimicrobial activity against methicillin-resistant Staphylococcus aureus L1400 by broth microdilution method; how it was run: as §1
Escherichia coli [11] = experiment: Antimicrobial activity against Escherichia coli ATCC 25922 by broth microdilution method
[12] = tested on: Staphylococcus haemolyticus; experiment: Antimicrobial activity against methicillin-resistant Staphylococcus haemolyticus L1730 by broth microdilution method; how it was run: as §1
Pseudomonas aeruginosa = experiment: Antimicrobial activity against Pseudomonas aeruginosa ATCC 27853 by broth microdilution method
Escherichia coli [13] = experiment: Antimicrobial activity against hyperpermeable Escherichia coli G1640 by broth microdilution method
Escherichia coli [14] = experiment: Antimicrobial activity against delta-tolC containing Escherichia coli L4242 by broth microdilution method
Enterococcus faecium [15] = experiment: Antimicrobial activity against VanA expressing Enterococcus faecium L569 by broth microdilution method
Acinetobacter baumannii = experiment: Antimicrobial activity against Acinetobacter baumannii ATCC 13637 by broth microdilution method
Staphylococcus aureus [16] = experiment: Antimicrobial activity against methicillin-sensitive Staphylococcus aureus ATCC 6538P by broth microdilution method
Moraxella catarrhalis = experiment: Antimicrobial activity against Moraxella catarrhalis L3292 by broth microdilution method
[17] = tested on: Lactobacillus delbrueckii; experiment: Antimicrobial activity against Lactobacillus delbrueckii ATCC 4797 by broth microdilution method

Row | Compound | MIC (Bacteroides fragilis) | MIC [1] | MIC (Cutibacterium acnes) | MIC (Enterococcus faecium [2]) | MIC (Streptococcus pyogenes [3]) | MIC [4] | MIC (Staphylococcus aureus [6]) | MIC (Staphylococcus aureus [7]) | MIC [9] | MIC (Clostridioides difficile) | MIC (Haemophilus influenzae) | MIC (Escherichia coli [11]) | MIC [12] | MIC (Pseudomonas aeruginosa) | MIC (Escherichia coli [13]) | MIC (Escherichia coli [14]) | MIC (Enterococcus faecium [15]) | MIC (Acinetobacter baumannii) | MIC (Moraxella catarrhalis) | MIC [17] | also measured
1 | COc1cc2c(=O)c3cc4c(=O)c(OC)cc(=O)c4c(O)c3c(=O)c2c2c1C(=O)OC2 | Active | Active | Active | Active | Active | Active | Active | Active | Active | Active | Active | Active | Active | Active | Active | Active | Active | Active | Active | Active | MIC (Streptococcus pyogenes [5]): Active; MIC (Streptococcus pyogenes [8]): Active; MIC (Staphylococcus aureus [10]): Active; MIC (Staphylococcus aureus [16]): Active
2 | O=C1OCc2c1c(O)cc1c(=O)c3cc4c(=O)c(O)cc(=O)c4c(O)c3c(=O)c21 | > 16 µg/mL | > 16 µg/mL | > 16 µg/mL | > 16 µg/mL | 8 µg/mL (≈ 20.4 µM) | > 16 µg/mL | > 16 µg/mL | > 16 µg/mL | > 16 µg/mL | > 64 µg/mL | > 16 µg/mL | > 16 µg/mL | > 16 µg/mL | > 16 µg/mL | > 16 µg/mL | > 16 µg/mL | > 16 µg/mL | > 16 µg/mL | > 16 µg/mL | > 16 µg/mL | MIC (Streptococcus pyogenes [5]): 8 µg/mL (≈ 20.4 µM); MIC (Streptococcus pyogenes [8]): 16 µg/mL (≈ 40.8 µM); MIC (Staphylococcus aureus [10]): > 16 µg/mL; MIC (Staphylococcus aureus [16]): > 16 µg/mL
3 | GENTAMICIN | – | 16 µg/mL | – | – | – | – | – | – | 64 µg/mL | – | 128 µg/mL | 0.25 µg/mL | – | – | 0.25 µg/mL | 0.25 µg/mL | – | 0.125 µg/mL | 0.25 µg/mL | – | –
4 | CNc1cc(=O)c2c(O)c3c(=O)c4c5c(c(OC)cc4c(=O)c3cc2c1=O)C(=O)OC5 | Active | Active | Active | Active | Active | Active | Active | Active | Active | Active | Active | Active | Active | Active | Active | Active | Active | Active | Active | Active | MIC (Streptococcus pyogenes [5]): Active; MIC (Streptococcus pyogenes [8]): Active; MIC (Staphylococcus aureus [10]): Active; MIC (Staphylococcus aureus [16]): Active
5 | CN[C@H](CC(C)C)C(=O)N[C@H]1C(=O)N[C@@H](CC(N)=O)C(=O)N[C@H]2C(=O)N[C@H]3C(=O)N[C@H](C(=O)N[C@H](C(=O)O)c4cc(O)cc(O)c4-c4cc3ccc4O)[C@H](O)c3ccc(c(Cl)c3)Oc3cc2cc(c3O[C@@H]2O[C@H](CO)[C@@H](O)[C@H](O)[C@H]2O[C@H]2C[C@](C)(N)[C@H](O)[C@H](C)O2)Oc2ccc(cc2Cl)[C@H]1O [VANCOMYCIN] | 16 µg/mL (≈ 11 µM) | > 128 µg/mL | 0.25 µg/mL (≈ 0.173 µM) | – | – | 2 µg/mL (≈ 1.38 µM) | 8 µg/mL (≈ 5.52 µM) | 8 µg/mL (≈ 5.52 µM) | 128 µg/mL (≈ 88.3 µM) | 0.5 µg/mL (≈ 0.345 µM) | > 128 µg/mL | > 128 µg/mL | 128 µg/mL (≈ 88.3 µM) | 2 µg/mL (≈ 1.38 µM) | > 128 µg/mL | > 128 µg/mL | > 128 µg/mL | 128 µg/mL (≈ 88.3 µM) | 32 µg/mL (≈ 22.1 µM) | > 128 µg/mL | –
